The term MIC denotes the least concentration at which growth counts as inhibited.

This is an account of results in ChEMBL document CHEMBL1121733, “Synthesis and evaluation of ureido- and vinylureidopenicillins as inhibitors of intraruminal lactic acid production” (J Med Chem, 1981).

Data set [1] can be described thus: Lipophilicity estimated on reversed phase TLC. The format is physicochemical. To be noted: silicone oil-coated silica gel plates, 30% MeOH in pH 7.0 buffer. In outline: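 Reversed-phase TLC on silica gel G plates dipped in 20 vol % silicone oil in hexane and dried. Mobile phase 30 vol % MeOH in pH 7.0 buffer. ΔR_M measured against a reference compound run on every plate, averaged over 2–6 plates.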

For data set [2], the system named is Escherichia coli. Briefly: In vitro Minimum inhibitory concentration against Escherichia coli ATCC 25922. The format is functional. In outline:
(§1)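 Twofold broth microdilution from 200 to 0.0008 µg/mL in brain–heart infusion broth with 0.066 g/L tetrazolium chloride. Inoculum was 1 µL of a 1:10 dilution of an 18 h, 37 °C culture. Plates incubated 16 h at 37 °C, with growth read as red precipitate. Triplicate trays per compound per organism.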

In data set [3] the test system is Staphylococcus aureus. Briefly: In vitro Minimum inhibitory concentration against Staphylococcus aureus ATCC 6538P (penicillin G sensitive). It is filed as functional. In outline:
as §1

For data set [4], the system named is Staphylococcus aureus. The data set is described as follows: In vitro Minimum inhibitory concentration against Staphylococcus penicillin G resistant). The format is functional. In outline: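 Broth microdilution in brain–heart infusion broth with 0.066 g/L tetrazolium chloride. Serial twofold dilutions from 200 to 0.0008 µg/mL. Inoculum: 1 µL of a 1:10 dilution of an 18 h, 37 °C culture. Incubated 16 h at 37 °C; growth read as red precipitate. MIC taken from triplicate trays per compound per organism.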

The test system of data set [5] is Streptococcus pyogenes. The data set is described as follows: In vitro Minimum inhibitory concentration against Streptococcus pyogenes ATCC 8668. The format is functional. In short, it runs like this:
as §1

Data set [6] has as its system Enterococcus faecium. Briefly: In vitro Minimum inhibitory concentration against Streptococcus faecium ATCC 8043-2. The format is functional. In short, it runs like this: as §1
Data set [7] in a line: Effective inhibition concentration for reduction of lactic acid production to less than 10% of control. The format is functional. In short, it runs like this: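 Bovine rumen fluid from a fistulated animal, strained through cheesecloth, mixed 1:1 with CO2-saturated buffer (glucose 27 g/L, trypticase 1.50 g/L, Na2HPO4 4.26 g/L). Compounds retested from 0.5 mg/mL stock serially diluted to 0.004 mg/mL, duplicate tubes, 5.5 h at 39 °C. Stopped with 25% metaphosphoric acid, centrifuged, l(+)-lactate measured enzymatically. Value is the minimum concentration giving lactate below 10% of no-compound control.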

A short description of data set [8]: Effective inhibition concentration for reduction of propionic acid production to less than 95% of control. It is filed as functional. In outline: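 Rumen fluid from a fistulated bovine, strained and mixed 1:1 with CO2-saturated buffer with moderate substrate at normal intraruminal pH (volatile fatty acid model). Retest dilutions from 0.5 mg/mL stock down to 0.004 mg/mL, triplicate tubes, 9 h. Stopped with 25% metaphosphoric acid, centrifuged, propionate measured by GC-FID. Value is the minimum concentration giving propionate below 95% of control.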

The nature of data set [9]: Percent inhibition of lactic acid production by the compound at 0.5 p.p.m. The format is functional. Set-up: scale not given: the % may be the effect or the level left. In short, it runs like this:
(§2)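 Screen at 50, 5 and 0.5 µg/mL of incubation contents in strained bovine rumen fluid mixed 1:1 with CO2-saturated glucose/trypticase buffer, 5.5 h at 39 °C. Stopped with metaphosphoric acid, l(+)-lactate measured enzymatically. Expressed as lactate production as % of control incubations without compound.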

The nature of data set [10]: Percent inhibition of lactic acid production by the compound at 50 p.p.m. Set-up: scale not given: the % may be the effect or the level left. It is filed as functional. In outline: as §2
The nature of data set [11]: Percent inhibition of lactic acid production by the compound at 5 p.p.m. Set-up: scale not given: the % may be the effect or the level left. The format is functional. In outline: as §2

As for `CC1(C)SC2C(NC(=O)NCc3ccc4ccccc4c3)C(=O)N2[C@H]1C(=O)[O-].[Na+]` (stereo partly specified), the “Delta RM” value in data set [1] is given as 0. For the same compound, the MIC in data set [2] is greater than 200 µg/mL; in [3], 0.05 µg/mL; in [4], 50 µg/mL; in data set [5], 0.05 µg/mL; in data set [6] it was 3.12 µg/mL. In addition, the Concentration in [7] stood at 0.08 µg/mL. In addition, in data set [8], the Dose was determined as 5 µg/mL. Besides, the Control in [9] was determined as 4%; in data set [10], 9%; in [11] it was 4%.
